Experimental data reported in ChEMBL document CHEMBL1148234, “Tricyclic pyridones as functionally selective human GABAA alpha 2/3 receptor-ion channel ligands” (Bioorg Med Chem Lett, 2004).

Experiments:
[1] = target: T1, Gamma-aminobutyric acid receptor subunit alpha-1 (Homo sapiens) (UniProt P14867); test: Efficacy at gamma-aminobutyric acid A receptor, alpha 1-ion channel relative to chlorodiazepoxide.
T1 sequence (whole entry): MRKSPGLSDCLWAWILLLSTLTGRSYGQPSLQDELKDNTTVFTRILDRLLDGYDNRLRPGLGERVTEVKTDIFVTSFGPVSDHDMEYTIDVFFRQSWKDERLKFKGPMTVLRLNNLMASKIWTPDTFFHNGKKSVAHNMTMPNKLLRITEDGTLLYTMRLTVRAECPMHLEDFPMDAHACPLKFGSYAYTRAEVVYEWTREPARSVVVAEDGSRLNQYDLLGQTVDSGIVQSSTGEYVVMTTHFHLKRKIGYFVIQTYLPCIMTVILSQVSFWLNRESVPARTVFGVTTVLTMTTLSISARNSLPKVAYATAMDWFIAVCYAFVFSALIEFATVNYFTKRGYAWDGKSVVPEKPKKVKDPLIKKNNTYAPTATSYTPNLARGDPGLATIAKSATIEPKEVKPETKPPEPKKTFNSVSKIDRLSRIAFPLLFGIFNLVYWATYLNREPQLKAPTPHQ
In short: (§1)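 Human recombinant GABAA receptors, α1 or α3 with β3γ2, stably expressed in L(tk⁻) cells. Chloride ion flux modulated by test compound at approximately 1000×Ki, in the presence of GABA at an EC20-equivalent concentration. Efficacy expressed relative to full agonist chlordiazepoxide (=1.0), from at least seven independent experiments; some compounds measured instead by whole-cell patch-clamp current at GABA EC20.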

[2] = target: T2, Gamma-aminobutyric acid receptor subunit alpha-3 (Homo sapiens) (UniProt P34903); test: Efficacy at Gamma-aminobutyric acid A receptor, alpha 3-ion channel relative to chlorodiazepoxide.; in short: as §1
T2 sequence (whole entry): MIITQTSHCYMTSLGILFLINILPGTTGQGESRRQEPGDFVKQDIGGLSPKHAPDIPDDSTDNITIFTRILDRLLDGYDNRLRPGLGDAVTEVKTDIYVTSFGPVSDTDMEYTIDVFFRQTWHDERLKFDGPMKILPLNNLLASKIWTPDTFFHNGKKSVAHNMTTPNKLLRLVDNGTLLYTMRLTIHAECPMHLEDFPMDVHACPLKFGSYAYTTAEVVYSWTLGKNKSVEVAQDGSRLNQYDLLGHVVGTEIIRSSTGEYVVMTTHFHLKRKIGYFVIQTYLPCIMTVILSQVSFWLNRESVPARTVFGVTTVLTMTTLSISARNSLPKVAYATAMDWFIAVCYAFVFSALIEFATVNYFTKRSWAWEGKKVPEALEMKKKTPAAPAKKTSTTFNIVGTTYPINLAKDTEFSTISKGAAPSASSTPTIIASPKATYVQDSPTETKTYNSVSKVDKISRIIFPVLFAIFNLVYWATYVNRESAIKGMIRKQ

[3] = target: T3, GABA-A receptor; alpha-3/beta-3/gamma-2 (Homo sapiens, UniProt P18507+P28472+P34903); test: Binding affinity at human recombinant gamma-aminobutyric-acid A receptor alpha-3-beta-3-gamma-2 expressed in L(tk) cells by [3H]Ro-151788 displacement.; assay type: cell-based
T3 sequence (P18507 whole entry): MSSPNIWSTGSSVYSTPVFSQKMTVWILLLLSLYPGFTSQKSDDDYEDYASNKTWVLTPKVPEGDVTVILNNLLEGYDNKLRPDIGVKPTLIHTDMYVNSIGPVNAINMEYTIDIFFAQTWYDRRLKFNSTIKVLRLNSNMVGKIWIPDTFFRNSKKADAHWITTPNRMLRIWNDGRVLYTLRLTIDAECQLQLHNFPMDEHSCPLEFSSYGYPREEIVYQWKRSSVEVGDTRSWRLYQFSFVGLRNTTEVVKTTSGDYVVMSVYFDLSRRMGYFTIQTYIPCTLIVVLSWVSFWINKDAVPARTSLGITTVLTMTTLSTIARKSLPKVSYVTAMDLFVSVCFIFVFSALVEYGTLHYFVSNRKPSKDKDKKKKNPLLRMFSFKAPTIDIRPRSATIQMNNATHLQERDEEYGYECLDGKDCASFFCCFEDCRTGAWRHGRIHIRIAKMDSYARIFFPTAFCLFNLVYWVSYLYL
T3 sequence (P28472 whole entry): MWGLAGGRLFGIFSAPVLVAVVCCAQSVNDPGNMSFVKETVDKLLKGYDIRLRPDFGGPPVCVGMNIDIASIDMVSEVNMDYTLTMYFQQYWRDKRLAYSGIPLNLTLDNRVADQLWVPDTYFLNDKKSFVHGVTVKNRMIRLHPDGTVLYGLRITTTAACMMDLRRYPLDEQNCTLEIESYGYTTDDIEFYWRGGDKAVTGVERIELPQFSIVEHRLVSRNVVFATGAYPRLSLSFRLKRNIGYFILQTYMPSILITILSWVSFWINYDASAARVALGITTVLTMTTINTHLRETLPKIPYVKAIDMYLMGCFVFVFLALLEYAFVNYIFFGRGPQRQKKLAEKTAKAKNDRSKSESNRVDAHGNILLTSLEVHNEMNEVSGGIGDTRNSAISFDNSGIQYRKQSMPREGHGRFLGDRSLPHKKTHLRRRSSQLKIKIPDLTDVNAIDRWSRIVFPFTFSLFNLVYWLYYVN
T3 sequence (P34903 whole entry): T2 sequence (whole entry)
In short: (§2)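 Human recombinant GABAA receptors (α1 or α3 with β3γ2) stably expressed in L(tk⁻) cells; affinity measured as displacement of [³H]Ro15-1788. Values are mean±SD of 2–10 separate determinations.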

[4] = target: T4, GABA-A receptor; alpha-1/beta-3/gamma-2 (Homo sapiens, UniProt P14867+P18507+P28472); test: Binding affinity at human recombinant gamma-aminobutyric-acid A receptor alpha-1-beta-3-gamma-2 expressed in L(tk) cells by [3H]Ro-151788 displacement.; assay type: cell-based; in short: as §2
T4 sequence (P14867 whole entry): T1 sequence (whole entry)
T4 sequence (P18507 whole entry): T3 sequence (P18507 whole entry)
T4 sequence (P28472 whole entry): T3 sequence (P28472 whole entry)

[5] = target: T5, Gamma-aminobutyric acid receptor subunit alpha-2 (Homo sapiens, UniProt P47869); test: Displacement of [3H]Ro-151788 from human GABA-A receptor alpha2 subunit expressed in L(tk) cells; assay type: cell-based
T5 sequence (P47869 whole entry): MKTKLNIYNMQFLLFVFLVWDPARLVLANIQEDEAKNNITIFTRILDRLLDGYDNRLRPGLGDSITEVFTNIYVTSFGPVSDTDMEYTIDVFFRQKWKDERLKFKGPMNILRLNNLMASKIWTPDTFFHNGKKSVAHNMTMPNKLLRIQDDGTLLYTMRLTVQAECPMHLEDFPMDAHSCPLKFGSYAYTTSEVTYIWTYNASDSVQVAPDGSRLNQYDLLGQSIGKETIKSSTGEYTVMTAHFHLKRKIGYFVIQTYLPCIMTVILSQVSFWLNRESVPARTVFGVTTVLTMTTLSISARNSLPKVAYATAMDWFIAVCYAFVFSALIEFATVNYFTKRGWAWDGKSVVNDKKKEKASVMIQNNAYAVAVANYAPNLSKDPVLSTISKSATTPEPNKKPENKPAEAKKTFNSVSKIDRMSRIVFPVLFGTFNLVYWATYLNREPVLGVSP

[6] = target: T4, GABA-A receptor; alpha-1/beta-3/gamma-2; test: Displacement of [3H]Ro-151788 from human GABA-A receptor alpha-1-beta-3-gamma-2 subunits expressed in L(tk) cells; assay type: cell-based; in short: as §2
[7] = target: Gamma-aminobutyric acid receptor subunit alpha-4 (Homo sapiens, UniProt P48169); test: Displacement of [3H]Ro-151788 from human GABA-A receptor alpha4 subunit expressed in L(tk) cells; assay type: cell-based
Sequence of Gamma-aminobutyric acid receptor subunit alpha-4 (P48169 whole entry): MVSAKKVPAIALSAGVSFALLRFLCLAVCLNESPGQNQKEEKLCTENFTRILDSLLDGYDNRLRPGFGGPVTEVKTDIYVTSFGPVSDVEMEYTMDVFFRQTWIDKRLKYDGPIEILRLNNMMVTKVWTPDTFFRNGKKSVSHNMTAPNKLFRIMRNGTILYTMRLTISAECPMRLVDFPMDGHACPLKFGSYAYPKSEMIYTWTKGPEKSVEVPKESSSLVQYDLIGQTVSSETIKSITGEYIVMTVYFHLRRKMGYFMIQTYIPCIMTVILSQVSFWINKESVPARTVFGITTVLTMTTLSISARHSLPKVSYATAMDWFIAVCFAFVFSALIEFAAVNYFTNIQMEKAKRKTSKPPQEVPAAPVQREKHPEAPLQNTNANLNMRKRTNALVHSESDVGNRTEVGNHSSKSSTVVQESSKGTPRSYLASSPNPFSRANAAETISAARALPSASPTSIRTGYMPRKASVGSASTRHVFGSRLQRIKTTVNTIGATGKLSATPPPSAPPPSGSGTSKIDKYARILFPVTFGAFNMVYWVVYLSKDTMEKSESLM

[8] = target: T6, Gamma-aminobutyric acid receptor subunit alpha-5 (Homo sapiens, UniProt P31644); test: Displacement of [3H]-Ro-15-1788 from human GABA-A receptor alpha5 subunit expressed in L(tk) cells; assay type: cell-based
T6 sequence (P31644 whole entry): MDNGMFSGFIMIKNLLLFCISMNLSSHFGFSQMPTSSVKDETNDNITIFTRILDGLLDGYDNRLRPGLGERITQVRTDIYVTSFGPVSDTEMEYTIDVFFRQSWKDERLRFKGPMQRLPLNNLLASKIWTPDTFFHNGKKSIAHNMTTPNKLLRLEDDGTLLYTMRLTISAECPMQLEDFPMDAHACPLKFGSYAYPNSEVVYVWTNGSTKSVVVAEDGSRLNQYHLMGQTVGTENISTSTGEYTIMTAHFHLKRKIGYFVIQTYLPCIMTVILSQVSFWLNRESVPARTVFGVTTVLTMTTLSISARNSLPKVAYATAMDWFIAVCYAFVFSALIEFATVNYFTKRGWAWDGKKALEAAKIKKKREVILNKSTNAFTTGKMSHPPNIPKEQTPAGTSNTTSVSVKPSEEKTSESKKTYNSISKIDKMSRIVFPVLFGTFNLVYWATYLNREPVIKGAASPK

[9] = Oral bioavailability in dog; assay type: ADME, organism-based, Canis lupus familiaris; settings: in vivo
[10] = Oral bioavailability in rat; assay type: ADME, organism-based; settings: in vivo
[11] = target: Gamma-aminobutyric acid receptor subunit alpha-6 (Homo sapiens, UniProt Q16445); test: Displacement of [3H]Ro-151788 from human GABA-A receptor alpha6 subunit expressed in L(tk) cells; assay type: cell-based
Sequence of Gamma-aminobutyric acid receptor subunit alpha-6 (Q16445 whole entry): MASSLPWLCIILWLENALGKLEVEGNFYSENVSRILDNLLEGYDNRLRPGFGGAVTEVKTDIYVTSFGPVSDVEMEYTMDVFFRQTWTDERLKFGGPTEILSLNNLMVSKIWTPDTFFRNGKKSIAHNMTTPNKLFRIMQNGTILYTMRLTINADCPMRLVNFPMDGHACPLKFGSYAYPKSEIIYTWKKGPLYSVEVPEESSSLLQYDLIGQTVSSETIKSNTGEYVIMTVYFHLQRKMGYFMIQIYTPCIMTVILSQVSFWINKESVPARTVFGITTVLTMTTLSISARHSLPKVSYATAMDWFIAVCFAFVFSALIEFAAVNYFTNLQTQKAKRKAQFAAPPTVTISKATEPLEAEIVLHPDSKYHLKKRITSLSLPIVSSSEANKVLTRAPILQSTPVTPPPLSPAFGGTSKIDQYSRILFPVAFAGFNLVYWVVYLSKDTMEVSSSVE

| Compound | Efficacy [1] | Efficacy [2] | Ki [3] | Ki [4] | Ki [5] | Ki [6] | Ki [7] | Ki [8] | bioavailability [9] | bioavailability [10] | Ki [11] |
| --- | --- | --- | --- | --- | --- | --- | --- | --- | --- | --- | --- |
| Cc1csc(-c2cc(-c3ccn(C)n3)c3n(c2=O)CCCc2ccncc2-3)n1 | 0.29 | 0.47 | 20 nM | 10 nM |  |  |  |  |  |  |  |
| Cc1csc(-c2cc(-c3ccccc3)c3n(c2=O)CCCc2ccncc2-3)n1 | 0.1 | 0.32 | 0.4 nM | 0.7 nM | 0.3 nM |  |  |  |  |  |  |
| Cc1csc(-c2cc(-c3ccccc3F)c3n(c2=O)CCCc2ccncc2-3)n1 | 0.56 | 0.48 | 3 nM | 5 nM |  |  |  |  |  |  |  |
| Cc1csc(-c2cc(-c3cccn3C)c3n(c2=O)CCCc2ccncc2-3)n1 | 0 | 0.46 | 3 nM | 4 nM |  |  |  |  |  |  |  |
| Cc1csc(-c2cc(-c3nccn3C)c3n(c2=O)CCCc2ccncc2-3)n1 | -0.33 | -0.01 | 16.8 nM |  |  | 14.3 nM |  |  |  |  |  |
| Cc1csc(-c2cc(-c3cccnn3)c3n(c2=O)CCCc2ccncc2-3)n1 | -0.33 | -0.44 | 17.3 nM | 26.1 nM |  |  |  |  |  |  |  |
| Cc1csc(-c2cc(-c3ccncn3)c3n(c2=O)CCCc2ccncc2-3)n1 | 0.03 | 0.32 | 8.5 nM | 12.2 nM |  |  |  |  |  |  |  |
| Cc1csc(-c2cc(-c3ccc[nH]3)c3n(c2=O)CCCc2ccncc2-3)n1 | -0.21 | 0.41 | 4.2 nM | 7.8 nM |  |  |  |  |  |  |  |
| Cc1csc(-c2cc(-c3ccc(C#N)cc3)c3n(c2=O)CCCc2ccncc2-3)n1 | -0.04 | 0.39 | 3.1 nM | 5.4 nM |  |  |  |  |  |  |  |
| Cc1csc(-c2cc(-c3ccc(C(C)(C)C)cc3)c3n(c2=O)CCCc2ccncc2-3)n1 |  |  | > 33 nM | > 33 nM |  |  |  |  |  |  |  |
| Cc1csc(-c2cc(-c3ccccc3C)c3n(c2=O)CCCc2ccncc2-3)n1 | 0.08 | 0.36 | 1.2 nM | 1.5 nM |  |  |  |  |  |  |  |
| Cc1csc(-c2cc(-c3ccnnc3)c3n(c2=O)CCCc2ccncc2-3)n1 | -0.41 | 0.2 | 5 nM | 8.3 nM |  |  |  |  |  |  |  |
| Cc1csc(-c2cc(-c3cccnc3)c3n(c2=O)CCCc2ccncc2-3)n1 | -0.16 | -0.02 | 2.4 nM | 5.3 nM |  |  |  |  |  |  |  |
| Cc1csc(-c2cc(-c3ccc4ccccc4c3)c3n(c2=O)CCCc2ccncc2-3)n1 |  |  | > 33 nM | > 33 nM |  |  |  |  |  |  |  |
| Cc1csc(-c2cc(-c3c(C)noc3C)c3n(c2=O)CCCc2ccncc2-3)n1 | -0.11 | 0.41 | 3.1 nM | 4.6 nM |  |  |  |  |  |  |  |
| Cc1csc(-c2cc(-c3cncnc3)c3n(c2=O)CCCc2ccncc2-3)n1 | -0.03 | 0.16 | 9 nM | 21.1 nM |  |  |  |  |  |  |  |
| Cc1csc(-c2cc(-c3ccc(Cl)cc3)c3n(c2=O)CCCc2ccncc2-3)n1 | 0.17 | 0.26 | 0.4 nM |  |  | 0.2 nM |  |  |  |  |  |
| Cc1csc(-c2cc(-c3ccncc3)c3n(c2=O)CCCc2ccncc2-3)n1 | 0 | 0.45 | 0.5 nM | 1.3 nM |  |  | 27.9 nM | > 33.3 nM | 20% | 28% | 65.9 nM |
| Cc1csc(-c2cc(-c3ccoc3)c3n(c2=O)CCCc2ccncc2-3)n1 | 0.04 | 0.05 | 4.4 nM | 3.9 nM |  |  |  |  |  |  |  |
